Assay results as given in publication PMC3081976 (Bioorganic & medicinal chemistry letters, 2010).

Experiment: Rat pharmacokinetics
Type: in vivo, Sprague-Dawley rats
Conditions: Sprague-Dawley, plasma; for clearance: iv, 1 mg/kg
Method in brief: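 Sprague-Dawley rats (n = 3) received the test compound intravenously at 1 mg/kg; a separate oral gavage arm used 2 mg/kg. Blood was sampled at 5, 15, 30 min and 1, 2, 4, 6, 8 h into EDTA tubes and centrifuged to plasma. Plasma proteins were precipitated with acetonitrile and drug was quantified by LC-MS/MS. CL and t1/2 came from noncompartmental analysis.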

Structure (SMILES) | half-life [h] | clearance [mL/min/kg]
Cc1nc(C)n(-c2ccc(Nc3cc(-c4ccn(C)n4)c(Cl)cn3)cc2)n1 [Compound 15] | 1.3 | 9
Cn1ccc(-c2cc(Nc3ccc(-n4cnc(N5CCOCC5)n4)cc3)ncc2Cl)n1 [Compound 16] | 6.5 | 0.9
Cc1ccc(-c2ncn(-c3ccc(Nc4cc(-c5ccn(C)n5)c(F)cn4)cc3)n2)cn1 [Compound 20] | 2.3 | 4.2

Other lines, results leading:

half-life [h] | clearance [mL/min/kg] | Structure (SMILES)
3.4 | 4 | Cn1ccc(-c2cc(Nc3ccc(-n4cnc(-c5ccccn5)n4)cc3)ncc2F)n1 [Compound 21]
1.5 | 6.4 | Cc1nc(C)n(-c2ccc(Nc3cc(-c4nn(C)cc4-c4ccc(F)cc4)ccn3)cc2)n1 [Compound 37]
